Measured values from paper PMC7522377 (International Journal of Pharmaceutics: X, 2020).
Structures can show the parent of a compound that is named as a salt.

Tests used:
MiaPaCa-2 cells [1] = assay: Cytotoxicity in 3D spheroid culture, Alamar blue assay; assay type: cell-based; details: Homo sapiens, MIA PaCa-2, 48 h, read-out: IC50 μM (3D MiaPaCa-2 culture)
Procedure, shortened: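 MiaPaCa-2 cells were seeded at 3.0 × 10⁴/well in spheroid-forming plates and grown 72 h to form spheroids. Half the medium was then replaced with drug in growth medium for 48 h at 37 °C, 5% CO2. Resazurin (0.05%) was added for 4 h, and fluorescence was read at ex 560/580, em 590/610 nm to give percent viability.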

PPCL-46 cells [2] = assay: Cytotoxicity and spheroid integrity in 3D spheroid culture, Alamar blue assay; assay type: cell-based, human
PPCL-46 cells [3] = assay: Cytotoxicity in 2D culture, Alamar blue assay; assay type: cell-based; details: Homo sapiens, 48 h, read-out: IC50 μM (2D PPCL-46 culture), 48 h treatment, mean ± SEM, n = 3
Procedure, shortened: (§1)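 Cells in DMEM (high glucose, 10% FBS, 1% PenStrep) were seeded at 1 × 10³/well and kept at 37 °C, 5% CO2. At 70–75% confluence they were treated for 48 h in triplicate per concentration; GemHCl ran 5–60 μM, diluted from a PBS stock into medium. Viability: 0.05% resazurin added for 4 h, fluorescence read at ex 560/580, em 590/610 nm; percent viable cells calculated; n = 3.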

MiaPaCa-2 cells [4] = assay: Cytotoxicity in 2D culture, Alamar blue assay; assay type: cell-based; details: Homo sapiens, MIA PaCa-2, 48 h, read-out: IC50 μM (2D MiaPaCa-2 culture)
Procedure, shortened: as §1

VEGF receptor = assay: Immunohistochemical staining of PDX tumor sections; assay type: in vivo, human; details: PDX tumor tissue of treated mice
Procedure, shortened: (§2)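 PDX tumours from treated mice were excised, PBS-washed, fixed 24 h in 10% buffered formalin and moved to 70% ethanol. Sections were immunostained for the target protein, dehydrated, coverslipped and scanned as whole slides at 40×. Staining was scored on the IHC scale (0, 1+, etc.).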

[5] = Pharmacokinetic study after single intravenous bolus; assay type: in vivo; details: mice, iv bolus 30 mg/kg Gem equivalent, one-compartment model
Procedure, shortened: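 Normal healthy mice were grouped as control, gemcitabine hydrochloride, or test compound. Each received a single intravenous bolus of 30 mg/kg gemcitabine equivalent; controls got 0.9% NaCl saline. Gemcitabine was measured in blood and tissue supernatants by peak area. Recovery was checked against control supernatants spiked with 0.5 μg/mL gemcitabine. Groups were compared by t-test.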

HER2 = assay: Immunohistochemical staining of PDX tumor sections; assay type: in vivo, human; details: PDX tumor tissue of treated mice
Procedure, shortened: as §2

[6] = Acute toxicity: liver enzymes activity; assay type: in vivo, mice; details: serum
Procedure, shortened: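 Blood was drawn 24 h after one IV dose of 30 mg/kg gemcitabine equivalent; controls were untreated. Serum was spun at 3500 rpm for 6 min, serially diluted, and run in triplicate in kit enzyme/substrate mixes at 37 °C. AST: glutamate standard, 450 nm. ALT: pyruvate standard, 595 nm. Activity = product formed × dilution / (reaction time × sample volume).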

EGFR = assay: Immunohistochemical staining of PDX tumor sections; assay type: in vivo, human; details: PDX tumor tissue of treated mice
Procedure, shortened: as §2

liver and kidney tissues = assay: Acute toxicity: histology; assay type: in vivo, mice; details: 30 mg/kg Gem equivalent, single iv bolus, H&E staining
Procedure, shortened: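 Normal healthy mice got one IV bolus of test compound or GemHCl at 30 mg/kg gemcitabine equivalent; controls got none. Liver and kidneys were rinsed in PBS and fixed in 10% neutral buffered formalin for 48 h at room temperature. Tissue was paraffin-embedded, cut at 5 μm, H&E-stained and examined by light microscopy at 20×.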

[7] = 24 h after 30 mg/kg Gem equivalent iv, mean ± SD, n = 3

Nc1ccn([C@@H]2O[C@H](CO)[C@@H](O)C2(F)F)c(=O)n1 [GemHCl, Gemcitabine Hydrochloride]
IC50 (MiaPaCa-2 cells [1]): 55.8 ± 1.2 µM
IC50 (PPCL-46 cells [2]; Homo sapiens, 48 h, read-out: IC50 μM (3D PPCL-46 culture)): 95.2 ± 1.4 µM
PPCL-46 spheroidal integrity after treatment (PPCL-46 cells [2]; varying concentrations, images of spheroids): smaller surface spheroidal area with less non-spheroidal shapes
IC50 (PPCL-46 cells [3]): 75.5 ± 1.9 µM
IC50 (MiaPaCa-2 cells [4]): 45.7 ± 1.4 µM
VEGF receptor expression (IHC score) (VEGF receptor): IHC 3+
AUC (0-t) [5]: 28.2 ± 4.3 µg·h/mL
Vss (volume of distribution at steady state) [5]: 21.7 ± 3.6 μg/(μg/mL)
HER2 expression (IHC score) (HER2): IHC 2+
AST level compared with control group ([6]; 30 mg/kg Gem equivalent): no statistically significant elevation
ALT [6, 7]: 232 ± 28 mUnits/mL
AST [6, 7]: 85 ± 9 mUnits/mL
EGFR expression (IHC score) (EGFR): IHC 1+
histopathological examination of kidney and liver compared to control (liver and kidney tissues): no significant morphological changes
